Measured values: ChEMBL document CHEMBL4480400, “Development of an N-Acyl Amino Acid That Selectively Inhibits the Glycine Transporter 2 To Produce Analgesia in a Rat Model of Chronic Pain” (J Med Chem, 2019)
The source made the active and inactive calls.

Key:
[1] = Toxicity in Sprague-Dawley rat model of neuropathic pain assessed as induction of writhing behaviour rat 30 mg/kg, ip administered as single dose measured up to 60 mins post injection; type: organism-based; conditions: in vivo, 1 h
Outline: (§1)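 Male Sprague-Dawley rats underwent chronic nerve constriction surgery, and neuropathic pain developed over 14 days. Rats were housed in groups of 4 and acclimatised to test chambers. Single ip injection of drug or vehicle (1% DMSO, 10% Solutol HS15 in 0.9% saline). Adverse behaviours were scored over the post-injection period alongside von Frey testing, with vehicle as comparison.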

[2] = Toxicity in Sprague-Dawley rat model of neuropathic pain assessed as induction of abdominal pain rat 30 mg/kg, ip administered as single dose measured up to 60 mins post injection; type: organism-based; conditions: in vivo, 1 h; outline: as §1
[3] = biological target: T1, Sodium- and chloride-dependent glycine transporter 2 (Homo sapiens) (UniProt Q9Y345); assay: Slow reversible inhibition of recombinant human GlyT2a expressed in Xenopus laevis oocytes assessed as recovery of transport current at IC50 followed by compound wash out followed by glycine re-application at 5 mins intervals throughout wash time course and measured after 30 mins by two-electrode voltage clamp electrophysiology; type: cell-based; set-up: scale not given: the % may be the effect or the level left
T1 sequence (whole entry): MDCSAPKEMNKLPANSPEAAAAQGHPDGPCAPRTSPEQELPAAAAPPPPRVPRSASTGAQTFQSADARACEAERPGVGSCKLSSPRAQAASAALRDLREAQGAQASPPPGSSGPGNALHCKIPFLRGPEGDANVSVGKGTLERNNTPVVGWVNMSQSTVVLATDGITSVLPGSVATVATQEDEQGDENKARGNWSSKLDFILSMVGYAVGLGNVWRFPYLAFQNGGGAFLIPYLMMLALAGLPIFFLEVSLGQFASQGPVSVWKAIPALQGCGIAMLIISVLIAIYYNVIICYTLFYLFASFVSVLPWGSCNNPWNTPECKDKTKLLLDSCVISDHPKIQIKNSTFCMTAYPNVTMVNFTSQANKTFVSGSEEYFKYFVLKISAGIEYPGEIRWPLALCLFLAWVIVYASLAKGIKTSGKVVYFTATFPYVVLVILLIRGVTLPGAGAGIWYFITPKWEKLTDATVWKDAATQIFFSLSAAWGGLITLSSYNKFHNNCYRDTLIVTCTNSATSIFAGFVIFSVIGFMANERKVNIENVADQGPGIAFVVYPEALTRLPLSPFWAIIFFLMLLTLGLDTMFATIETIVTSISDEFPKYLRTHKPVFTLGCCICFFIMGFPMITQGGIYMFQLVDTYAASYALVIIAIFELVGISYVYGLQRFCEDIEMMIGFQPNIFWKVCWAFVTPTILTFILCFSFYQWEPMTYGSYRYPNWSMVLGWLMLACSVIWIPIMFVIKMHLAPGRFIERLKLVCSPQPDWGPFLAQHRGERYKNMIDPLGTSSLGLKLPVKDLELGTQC

[4] = biological target: T1, Sodium- and chloride-dependent glycine transporter 2 (Homo sapiens); assay: Inhibition of recombinant human GlyT2a expressed in Xenopus laevis oocytes assessed as reduction in channel current by two-electrode voltage clamp electrophysiology relative to control; type: cell-based
[5] = Toxicity in Sprague-Dawley rat model of neuropathic pain assessed as induction of recumbent behaviour rat 30 mg/kg, ip administered as single dose measured up to 60 mins post injection; type: organism-based; conditions: in vivo, 1 h; outline: as §1
Rattus norvegicus = assay: Analgesic activity in Sprague-Dawley rat model of neuropathic pain assessed as reduction in allodynia at 30 mg/kg, ip administered as single dose measured after 90 mins post injection; type: functional, organism-based
Outline: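 Male Sprague-Dawley rats were tested 14 days after nerve-constriction surgery. Mechanical paw withdrawal threshold was measured with von Frey filaments (0.4–15.1 g) by the up-down method, bounded at 0.2 and 15 g. Rats got a single ip injection with vehicle of 1% DMSO, 10% Solutol HS15 in 0.9% saline. Testing ran at 15–360 min post-injection with Bonferroni comparisons against vehicle.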

[6] = Degradation half life in rat plasma at 1000 ng/ml by LC-MS/MS analysis; type: ADME, cell-free
Outline: (§2)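 Pooled human plasma (3 donors) or pooled male Sprague-Dawley rat plasma, thawed at 37°C. Spiked to a nominal 1000 ng/mL final (0.2% DMSO, 0.4% acetonitrile final) and incubated at 37°C. Aliquots were snap-frozen at time points over 4 h (n=3 per time point). Quantified by LC-MS against a same-species blank-plasma calibration with a leucine enkephalin internal standard.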

[7] = biological target: T1, Sodium- and chloride-dependent glycine transporter 2 (Homo sapiens); assay: Inhibition of recombinant human GlyT2a expressed in Xenopus laevis oocytes assessed as reduction in channel current at 30 nM by two-electrode voltage clamp electrophysiology; type: cell-based
Outline: (§3)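 GlyT2-expressing oocytes under two-electrode voltage clamp at -60 mV. Glycine concentration responses were run first without inhibitor, then after 2 min pre-application of inhibitor (10 nM, 30 nM or 1 μM) in ND96, followed by increasing glycine. Plateau currents were normalised to each cell's Imax at 300 μM glycine without inhibitor. ANOVA was applied to EC50 and Imax.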

GlyT2 (Homo sapiens) = assay: Inhibition of recombinant human GlyT2a expressed in expressed in Xenopus laevis oocytes assessed as reduction in [3H]glycine uptake at 0.1 to 1 uM pretreated for 2 mins followed by [3H]glycine addition and measured after 30 mins by scintillation counting method
[8] = biological target: T2, Sodium- and chloride-dependent glycine transporter 1 (Homo sapiens) (UniProt P48067); assay: Inhibition of recombinant human GlyT1b expressed in Xenopus laevis oocytes assessed as reduction in [3H]glycine uptake at 0.1 to 1 uM pretreated for 2 mins followed by [3H]glycine addition and measured after 30 mins by scintillation counting method; type: cell-based
T2 sequence (whole entry): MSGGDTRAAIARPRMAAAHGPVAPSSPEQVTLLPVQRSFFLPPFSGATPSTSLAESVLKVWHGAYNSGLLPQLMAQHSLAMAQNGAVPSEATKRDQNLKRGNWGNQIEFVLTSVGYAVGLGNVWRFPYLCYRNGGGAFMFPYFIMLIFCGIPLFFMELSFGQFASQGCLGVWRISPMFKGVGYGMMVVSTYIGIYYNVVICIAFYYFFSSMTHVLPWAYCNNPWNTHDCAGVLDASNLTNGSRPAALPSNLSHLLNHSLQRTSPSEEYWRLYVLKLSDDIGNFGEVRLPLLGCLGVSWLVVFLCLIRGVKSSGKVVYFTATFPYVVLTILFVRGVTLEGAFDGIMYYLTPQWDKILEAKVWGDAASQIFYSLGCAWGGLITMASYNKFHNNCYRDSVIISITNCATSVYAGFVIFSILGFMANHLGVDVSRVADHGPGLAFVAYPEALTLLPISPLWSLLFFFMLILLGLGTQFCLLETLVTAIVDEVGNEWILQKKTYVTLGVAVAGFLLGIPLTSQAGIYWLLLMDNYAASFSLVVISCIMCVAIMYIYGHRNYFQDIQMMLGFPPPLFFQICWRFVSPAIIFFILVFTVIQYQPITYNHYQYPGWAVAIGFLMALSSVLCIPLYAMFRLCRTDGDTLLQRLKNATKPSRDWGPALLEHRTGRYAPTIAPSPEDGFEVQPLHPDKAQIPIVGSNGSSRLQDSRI

[9] = biological target: T1, Sodium- and chloride-dependent glycine transporter 2 (Homo sapiens); assay: Inhibition of recombinant human GlyT2a expressed in Xenopus laevis oocytes assessed as reduction in channel current at 1 uM by two-electrode voltage clamp electrophysiology; type: cell-based; outline: as §3
[10] = Degradation half life in rat liver microsomes at 1 uM by LC-MS/MS analysis; type: ADME, Microsome
Outline: (§4)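 Human or rat liver microsomes (0.4 mg/mL protein final) in 0.1 M phosphate buffer pH 7.4 with 1 μM compound at 37°C. Reaction started with an NADPH-regenerating system plus MgCl2. Samples were quenched with ice-cold acetonitrile at time points over 60 min. Remaining parent was measured by LC-MS, and the first-order depletion rate constant came from an exponential decay fit.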

[11] = Drug degradation in human plasma at 1000 ng/ml measured over 240 mins by LC-MS/MS analysis; type: ADME, cell-free; conditions: read-out: Drug degradation; outline: as §2
[12] = Drug degradation in human liver microsomes at 1 uM measured over 60 mins by LC-MS/MS analysis; type: ADME, Microsome; conditions: read-out: Drug degradation; outline: as §4
[13] = biological target: T3, Sodium- and chloride-dependent glycine transporter 2 (Homo sapiens, UniProt Q9Y345); assay: Inhibition of recombinant human GlyT2a expressed in Xenopus laevis oocytes assessed as reduction in channel current by two-electrode voltage clamp electrophysiology; type: cell-based
T3 sequence (Q9Y345 whole entry): T1 sequence (whole entry)

[14] = biological target: T1, Sodium- and chloride-dependent glycine transporter 2 (Homo sapiens); assay: Inhibition of recombinant human GlyT2a expressed in Xenopus laevis oocytes assessed as reduction in channel current at 10 nM by two-electrode voltage clamp electrophysiology; type: cell-based; outline: as §3
[15] = biological target: T4, Sodium- and chloride-dependent glycine transporter 1 (Homo sapiens, UniProt P48067); assay: Inhibition of recombinant human GlyT1b expressed in Xenopus laevis oocytes assessed as reduction in channel current by two-electrode voltage clamp electrophysiology; type: cell-based
T4 sequence (P48067 whole entry): T2 sequence (whole entry)

Row | Compound | Activity [1] | Activity [2] | Activity [3] [%] | Imax [4] [%] | Activity [5] | Activity (Rattus norvegicus) | t1/2 [6] [h] | Imax [7] [%] | inhibition (GlyT2 (Homo sapiens)) | inhibition [8] | Imax [9] [%] | t1/2 [10] [h] | metabolised at 4 h, 1000 ng/ml [11] [%] | metabolised at 1 h, 1 µM [12] [%] | IC50 [13] [nM] | Imax [14] [%] | IC50 [15] [nM]
1 | COc1cc(C(=O)NCC2(N(C)C)CCCC2)cc(OC)c1OCc1ccccc1 | Toxic | Toxic | 35 | 93 | Toxic | Active |  |  |  |  |  |  |  |  |  |  | 
2 | CCCCCCCC/C=C\CCCCCCCC(=O)N[C@@H](CCCCN)C(=O)O.Cl |  |  |  | 86.8 |  |  | 1.43 | 62.4 | Active | inactive | 30.2 | 0.9 | < 15 | < 15 | 25.5 | 82.8 | > 3000
